From PubChem
PG9 binder: small molecules binding HIV-1 gp120 antibody PG9 | TR-FRET gp120-PG9 antibody binding | inhibition, % at 6.7 µM | actives 0.43% (n = 360,000) | AID 624416; in the data active means inhibition above about 8.5%
NR2E3 ag-1: agonists of human NR2E3 nuclear receptor; CHO-S Gal4-NCOR/VP16-NR2E3 two-hybrid, luciferase; inhibition of corepressor binding, % at 3.98 µM; actives 0.35% (n = 360,000);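 active means inhibition above the mean of all tested compounds plus 3 SD, cut at about 70% in these data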;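 further: 0% = DMSO with NR2E3 transfected cells and 100% = cells lacking NR2E3 construct; higher means lower luciferase signal from less NR2E3 corepressor binding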
NR2E3 ag-2: activates human photoreceptor nuclear receptor NR2E3; Q9Y5X4; GST-NR2E3/biotin-RetCOR TR-FRET, 1536-well; inhibition of corepressor binding, % at 4.78 µM; actives 0.12% (n = 320,000); AID 2300;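 active means percent inhibition above the cutoff of mean plus 3 SD of all tested compounds, set per screening campaign, cut at about 20% in these data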;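 further: 0% = DMSO wells and 100% = biotin wells as full block of FRET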
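Format: 1536-well format; test system: GST-NR2E3 and biotin-RetCOR proteins; read-out basis: percent inhibition of TR-FRET ratio; timing: 5 h incubation at 4 °C; detection: time-resolved FRET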
NR1D1 modulator: modulates human Rev-erb alpha binding to DNA | activity, % at 10 µM | P20393 | Rev-erbα–FITC-DNA binding, fluorescence polarization, 90 min | actives 0.79% (n = 370,000);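 active means activity above about 14%, limit read from the data; passing the limit was not always enough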;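 further: 0% = DMSO wells with 35 nM protein and 100% = DMSO wells with 750 nM protein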
Target sequence (P20393 whole entry, looked up): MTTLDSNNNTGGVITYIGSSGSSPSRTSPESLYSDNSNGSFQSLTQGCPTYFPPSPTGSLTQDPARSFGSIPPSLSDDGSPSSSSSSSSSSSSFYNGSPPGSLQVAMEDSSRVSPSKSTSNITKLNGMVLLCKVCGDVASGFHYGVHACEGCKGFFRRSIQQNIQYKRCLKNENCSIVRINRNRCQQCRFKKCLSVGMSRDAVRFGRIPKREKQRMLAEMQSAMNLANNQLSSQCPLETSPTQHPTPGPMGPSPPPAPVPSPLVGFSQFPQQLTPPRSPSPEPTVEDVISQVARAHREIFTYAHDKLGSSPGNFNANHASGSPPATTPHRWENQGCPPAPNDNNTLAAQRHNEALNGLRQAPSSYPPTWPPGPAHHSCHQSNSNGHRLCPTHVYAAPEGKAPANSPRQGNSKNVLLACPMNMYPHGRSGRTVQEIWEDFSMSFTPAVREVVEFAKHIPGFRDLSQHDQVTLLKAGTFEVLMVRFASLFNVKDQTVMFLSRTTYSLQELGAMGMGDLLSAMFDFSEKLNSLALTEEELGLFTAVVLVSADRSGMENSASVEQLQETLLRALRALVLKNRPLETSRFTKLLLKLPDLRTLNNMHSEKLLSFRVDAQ
SKN-1 inh: C. elegans SKN-1 inhibition | C. elegans VP596 Pgst-4::GFP/RFP ratio, acrylamide-induced, 24 h | actives 0.49% (n = 360,000) | inhibition, % at 21.8 µM | AID 624304;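 active means interference check ratio from 0.5 to 1.5 plus GFP to RFP signal ratio inhibition reaching or exceeding a fixed threshold, cut at about 30% in these data, passing the limit was not always enough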
MT1-MMP act inh: MT1-MMP (human) activation inhibition | actives 0.061% (n = 360,000) | AID 651647 | HT1080 RFP-PRO-GFP cells, GFP/RFP ratio fluorescence, overnight; percent of plate control window, DMSO zero | GFP/RFP ratio change, % at 20 µM | P50281;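 active means GFP/RFP ratio change of at least 30% with cell ATP level not reduced by more than half and red fluorescence within 50% of control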
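Assay system: RFP-PRO-GFP reporter HT1080 cells; read-out basis: GFP/RFP fluorescence ratio; benchmarks: DMSO wells and RFP-L50D-GFP cells; doses: 20 µM single dose, 1% DMSO; schedule: overnight cell settling, then overnight compound exposure, 37 °C, 5% CO2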
NR1D1 mod conf: confirmation of modulators of human Rev-erb alpha DNA binding | shares compounds with NR1D1 modulator | Rev-erb alpha FITC-DNA binding, fluorescence polarization, 90 min | activation, % at 25 µM | actives 61% (n = 3,000) | AID 1259319;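 active means activation at or above a set limit, or at least 3 SD above the negative control mean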;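 further: 0% = 35 nM protein with DMSO and 100% = 750 nM protein high control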
RORg counter: affects RORgamma DNA binding in a Rev-erb alpha counter-screen | shares compounds with NR1D1 modulator | purified RORgamma protein-FITC-DNA binding, fluorescence polarization | IC50, µM | actives 8% (n = 910) | AID 1259320;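 active means Compounds whose fitted half-maximal concentration for disrupting protein-DNA binding is below 10 micromolar; the record names Rev-erb in its text, so the target is in doubt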
Active calls of the source: *; x = not tested or not shown. An excerpt weighted towards active compounds, which were near 1.9% of everything screened.

SMILES	PG9 binder	NR2E3 ag-1	NR2E3 ag-2	NR1D1 modulator	SKN-1 inh	MT1-MMP act inh	NR1D1 mod conf	others
O=C1NC(=O)N(c2ccc3c(c2)OCO3)C(=O)/C1=C\c1ccc(N2CCCCC2)o1	-7.9	-2.9	-0.4	26.0*	20.6	-81.8	25.7*
O=c1[nH]c(=S)[nH]c(O)c1N=Nc1ccc2c(c1)OCCO2	-13.0	-79.9	-2.5	30.4*	25.3	13.1	25.3*
O=c1c(C=NCCN2CCNCC2)c(O)n(C2CCCCC2)c(=O)n1C1CCCCC1	x	2.0	4.9	x	8.5	-6.8	x
CCCCOC(=O)COc1cc(C)cc2oc(=O)c3c(c12)CCC3	-2.0	-10.9	2.4	26.1*	0.9	-9.5	13.5
Cc1ccc(-n2c(=O)[nH]c3ccccc3c2=O)cc1[N+](=O)[O-]	x	-8.0	x	x	-4.8	-1.8	x
C=CCN1C[C@H](C)N(C(c2ccc(C(=O)N(CC)CC)cc2)c2cccc(OC)c2)CC1C (stereo partly drawn)	0.4	x	x	0.7	x	x	x
CC1OC(OC2C=C3CCC4C(CCC5(C)C(c6ccc(=O)oc6)CCC45O)C3(C)CC2)C(O)C(OC2OC(CO)C(O)C(O)C2O)C1O (stereo not drawn)	2.2	8.7	x	1.0	6.1	-33.3	x
COc1ccc(N=Nc2c(O)[nH]c(=S)[nH]c2=O)cc1	-11.6	-71.2	-6.0	26.7*	25.9	3.5	18.8*
O=[N+]([O-])c1ccc(N2CCCCC2)c2ncccc12	-1.7	-43.8	2.3	10.1	17.5	7.1	x
CC1=CC(O)C(O)C2(C)C1CC1OC(=O)C(O)C3C(C)C(O)C4(O)OCC13C42 (stereo not drawn)	x	-15.9	x	x	12.6	-22.8	x
COC(=O)C1=C(c2ccc(OC(F)(F)F)cc2)C[C@@H]2CC[C@H]1N2C(=O)N1CCc2cc(OC)c(OC)cc2C1	-0.3	x	x	1.7	x	x	x
CN1C(=O)C(=Cc2ccc(N3CCOCC3)o2)C(=O)N(C)C1=O	-9.0	-26.9	-0.5	40.7*	22.1	-26.4	44.1*	RORg counter=>40
CC1(C)OC(c2ccccc2)=C/C(=C/C=C2C(=O)NC(=S)NC2=O)O1	-1.2	x	-0.1	5.2	x	x	x
CCCCCn1c(=O)c(C(=O)Nc2ccccn2)c(O)c2ccccc21	0.9	-16.0	5.1	-0.7	0.7	-18.2	x
C[n+]1c(-c2ccccc2)c2cc(N)ccc2c2ccc(N)cc21	-17.5	13.5	-5.1	-21.8	88.6	58.7	x
O=[N+]([O-])c1ccc(NCc2ccccc2)c2nonc12	-3.5	x	2.5	37.8*	x	x	52.4*	RORg counter=4.13*
N#Cc1ccc2nc(-c3ccc(CN4CCC(n5nnc6ccccc65)CC4)cc3)c(-c3ccccc3)nc2c1	0.2	x	x	2.3	x	x	x
O=c1c(C=NCc2cccs2)c(O)n(C2CCCCC2)c(=O)n1C1CCCCC1	0.3	-5.8	-0.2	63.4*	4.5	-11.8	1.6
CCCCCn1c(=O)c(C(=O)Nc2ccccc2)c(O)c2ccccc21	-2.6	0.5	1.2	21.2*	11.5	-0.4	4.3
O=c1[nH]c(=S)n(Cc2ccc(F)cc2)c(O)c1C=NCc1ccc2c(c1)OCO2	0.7	-14.6	0.0	25.1*	12.3	6.5	12.2
c1ccc(N2[C@@H]3CC[C@H]2c2ccncc2C3)cc1	0.4	x	x	7.3	6.7	7.1	x
CCOC(=O)CC[C@@H]1CC[C@]2(CCCN(Cc3ccccn3)C2)O1	x	x	x	-3.5	x	x	x
COC(=O)[C@H]1C[C@@]2(C)c3ccccc3N[C@H]2N1	x	x	x	1.6	x	x	x
S=C(NCCc1ccccc1)N1Cc2cc(N3CCCCC3)ccc2-n2nncc2C1	1.7	3.2	x	3.1	18.7	-4.4	x
Cn1cc(Br)c(C(=O)Nc2ccc3c(C(F)(F)F)cc(=O)oc3c2)n1	0.3	-16.4	x	15.1*	17.0	2.1	2.9
SMILES	PG9 binder	NR2E3 ag-1	NR2E3 ag-2	NR1D1 modulator	SKN-1 inh	MT1-MMP act inh	NR1D1 mod conf	others
CN1/C(=C\C=C2C(=O)NC(=S)NC2=O)C(C)(C)c2ccccc21	-25.2	3.6	x	25.0*	24.7	-10.4	53.2*	RORg counter=>40
O=[N+]([O-])c1ccc(N2CCCCCC2)c2nonc12	-4.2	-11.6	-0.8	55.8*	69.2	-38.6	48.7*	RORg counter=4.13*
COc1cccc(N=Nc2c(O)[nH]c(=S)[nH]c2=O)c1	-10.3	-24.3	-0.9	5.4	20.6	8.8	x
Cc1cc2c(C(F)(F)F)cc(=O)oc2c2c1NCCC2	3.1	-9.2	2.0	17.3*	-6.4	-266.5	16.9*
O=C1NC(=S)SC1=Cc1ccc(N(CCCl)CCCl)cc1	-1.8	-26.5	x	23.6*	31.7	-119.9	19.9*
CN(c1ccc(O)cc1)c1ccc([N+](=O)[O-])c2nonc12	-6.7	-1.4	x	25.1*	6.6	-0.2	29.7*	RORg counter=>40
CN1C(=O)C(=Cc2ccc(N3CCCCCC3)o2)C(=O)N(C)C1=S	-2.5	-25.0	-0.1	38.7*	30.0	-71.4	60.4*	RORg counter=>40
C[C@]12CCC3C(CC[C@H]4C[C@@H](O)CC[C@]34C)C1CC[C@@H]2N (stereo partly drawn)	-0.1	20.5	x	-5.0	10.0	-11.2	x
Nc1ccc2ccc3cccc[n+]3c2c1	2.0	-54.2	7.2	127.3*	-99.5	-174.5	105.2*	RORg counter=>40
CCN(CCNc1ccc([N+](=O)[O-])c2cccnc12)S(=O)(=O)c1ccccc1	0.9	-36.8	-0.3	2.0	1.5	-1.1	x
